The results in this text go back to ChEMBL document CHEMBL3779860, “A Designed Tryptophan- and Lysine/Arginine-Rich Antimicrobial Peptide with Therapeutic Potential for Clinical Antibiotic-Resistant Candida albicans Vaginitis” (J Med Chem, 2016).

Calls of active or inactive are those of the source. No cut-off for these calls is given here.

The test system of assay [1] is Candida albicans. Nature of the assay: Antimicrobial activity against antibiotic resistant Candida albicans clinical isolate 08032815 compound treated in PBS solution measured after 36 hrs by disc diffusion method. Type of assay: functional. As to conditions: isolate 08032815, 36 h. A digest of the protocol: (§1)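 Salt-tolerance test: peptide at 2 mg/mL was prepared in sterile ddH2O, in 150 mM NaCl, or in PBS (150 mM NaCl, 2.7 mM KCl, 1.5 mM KH2PO4, 8 mM K2HPO4, pH 7.2). Anti-C. albicans activity was then assessed by inhibition zone on Sabouraud medium with 0.7% agar.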

The subject of assay [2] is Candida albicans. Description: Antimicrobial activity against antibiotic resistant Candida albicans clinical isolate 08032821 compound treated in PBS solution measured after 36 hrs by disc diffusion method. Type of assay: functional. The conditions noted are these: isolate 08032821, 36 h. A digest of the protocol: as §1
Background: A growth-free zone around the sample is the usual read-out of agar diffusion tests.

In assay [3] the test system is Candida albicans. Nature of the assay: Antimicrobial activity against antibiotic resistant Candida albicans clinical isolate 08032710 compound treated in double distilled water measured after 36 hrs by disc diffusion method. The assay is classed as functional. The conditions noted are these: isolate 08032710, 36 h. A digest of the protocol:
as §1

Assay [4] has as its system Candida albicans. Nature of the assay: Antimicrobial activity against antibiotic resistant Candida albicans clinical isolate 08030809 assessed as clone count at MIC after 1 min by colony counting assay (reference value: 62 +/- 7 CFU). The assay is classed as functional.
In assay [5] the test system is Candida albicans. Nature of the assay: Antimicrobial activity against antibiotic resistant Candida albicans clinical isolate 08032815 after 16 hrs by broth dilution method. The assay is classed as functional. The conditions noted are these: isolate 08032815, 16 h. A digest of the protocol:
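Broth dilution MIC. Samples were serially diluted in 0.9% NaCl and mixed with Sabouraud broth and yeast suspension at 2 × 10^5 CFU/mL, then incubated 16 h at 28°C. Growth was read at 600 nm. MIC is the lowest concentration giving complete growth inhibition, reported as mean of three independent experiments.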

Assay [6] concerns Candida albicans. Description: Antimicrobial activity against Candida albicans ATCC 2002 assessed as inhibition of yeast growth after 16 hrs by broth dilution method. Type of assay: functional. As to conditions: ATCC 2002, 16 h. In outline: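 Broth microdilution in Sabouraud liquid medium. Samples are stocks in 0.9% NaCl, 10 µL added to 90 µL broth plus 100 µL of 2 × 10^5 CFU/mL yeast suspension. Incubated 16 h at 28°C, growth read by A600. MIC is the lowest concentration completely inhibiting growth; mean of three independent experiments.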
On the technique in general: In broth dilution the organism is exposed to a series of concentrations in liquid medium.

For a further assay, the system named is Bacillus subtilis. Description: Antimicrobial activity against Bacillus subtilis assessed as inhibition of […] growth after 16 hrs by broth dilution method. The assay is classed as functional. In outline:
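Broth dilution in LB broth; 100 µL of 2 × 10^5 CFU/mL bacterial suspension plus 10 µL sample (stock series in 0.9% NaCl) in 90 µL broth, 37°C for 16 h. Growth read as A600; MIC is the lowest concentration completely inhibiting growth. Mean of three independent experiments run in duplicate.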

Assay [7] concerns Candida albicans. Nature of the assay: Antimicrobial activity against antibiotic resistant Candida albicans clinical isolate 08030809 assessed as clone count at 5 times MIC after 6 hrs by colony counting assay (reference value: 14536 +/- 2467 CFU). The assay is classed as functional.
The subject of assay [8] is Candida albicans. Nature of the assay: Antimicrobial activity against antibiotic resistant Candida albicans clinical isolate 08030809 assessed as clone count at 5 times MIC after 24 hrs by colony counting assay (Rvb > 10^5 CFU). Type of assay: functional.
In assay [9] the test system is Candida albicans. Description: Antimicrobial activity against antibiotic resistant Candida albicans clinical isolate 08030809 assessed as clone count at 10 times MIC after 6 hrs by colony counting assay (reference value: 14536 +/- 2467 CFU). Type of assay: functional.
Assay [10] concerns Candida albicans. Nature of the assay: Antimicrobial activity against antibiotic resistant Candida albicans clinical isolate 08030809 assessed as clone count at 10 times MIC after 12 hrs by colony counting assay (reference value: 54153 +/- 8769 CFU). The assay is classed as functional.
Assay [11] relates to Candida albicans. Nature of the assay: Antimicrobial activity against antibiotic resistant Candida albicans clinical isolate 08030809 assessed as clone count at 10 times MIC after 24 hrs by colony counting assay (Rvb > 10^5 CFU). The assay is classed as functional.
The test system of assay [12] is Candida albicans. Nature of the assay: Antimicrobial activity against antibiotic resistant Candida albicans clinical isolate 08030809 assessed as clone count at 5 times MIC after 10 mins by colony counting assay (reference value: 102 +/- 11 CFU). The assay is classed as functional.
For assay [13], the system named is Candida albicans. Description: Antimicrobial activity against antibiotic resistant Candida albicans clinical isolate 08030809 assessed as clone count at 10 times MIC after 10 mins by colony counting assay (reference value: 102 +/- 11 CFU). Type of assay: functional.
Assay [14] has as its system Mus musculus. Description: Antiinflammatory activity in antibiotic resistant Candida albicans clinical isolate 08030809 induced mouse vaginitis model assessed as microabscess number in vaginal tissue at 20 ug administered as intravaginal instillation measured after 16 days by hematoxylin-eosin staining based microscopic method (reference value: 61). The assay is classed as functional, Vagina. A digest of the protocol: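 Mice given weekly subcutaneous estradiol valerate (0.5 mg in 0.1 mL vegetable oil) 72 h before infection. Infected intravaginally with 20 µL of 10^7 CFU/mL C. albicans 08030809. Intravaginal instillation of 20 µL daily for 16 days. Vaginal canals excised after lavage, formalin-fixed, paraffin-embedded, HE-stained. Microabscesses counted per high-power field over 6 fields per section, three independent experiments.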

In assay [15] the test system is Mus musculus. Description: Antiinflammatory activity in antibiotic resistant Candida albicans clinical isolate 08030809 induced mouse vaginitis model assessed as reduction in IL-6 secretion in vaginal tissue at 50 ug administered as intravaginal instillation measured on day 10 by ELISA. Type of assay: functional, Vagina. A digest of the protocol:
(§2)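 Same estradiol-primed mouse model, infected intravaginally with C. albicans 08030809 and treated by intravaginal instillation (20 µL/mouse). Vaginal canals excised on day 10 of treatment and homogenised in 0.9% NaCl. Supernatant taken after 2,000 g for 15 min. TNF-α, IL-6, IL-1β and IL-10 measured by ELISA. Mean ± SE of three independent experiments; unpaired t-test versus vehicle.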

Assay [16] deals with Mus musculus. Description: Antiinflammatory activity in antibiotic resistant Candida albicans clinical isolate 08030809 induced mouse vaginitis model assessed as reduction in IL-1beta secretion in vaginal tissue at 20 ug administered as intravaginal instillation measured on day 10 by ELISA. Type of assay: functional, Vagina. In outline: as §2
The test system of assay [17] is Candida albicans. Description: Antimicrobial activity against antibiotic resistant Candida albicans clinical isolate 08030809 in mouse vaginitis model assessed as decrease in colony count in lavage liquid of vagina at 20 ug administered as intravaginal instillation measured on day 6. The assay is classed as functional.
For assay [18], the system named is Candida albicans. Description: Antimicrobial activity against antibiotic resistant Candida albicans clinical isolate 08030809 in mouse vaginitis model assessed as decrease in colony count in lavage liquid of vagina at 50 ug measured on day 1. The assay is classed as functional.
The subject of assay [19] is Candida albicans. Description: Effect on cell morphology in antibiotic resistant Candida albicans clinical isolate 08030809 assessed as cell swelling at MIC to 2.5 times MIC after 30 mins by scanning electron microscopy. The assay is classed as functional, organism-based. A digest of the protocol:
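Exponential-phase C. albicans 08030809 was washed in PBS and resuspended in Sabouraud medium. Cells were treated 30 min at 37°C alongside a vehicle control. They were then fixed in 2.5% glutaraldehyde (4°C, 2 h) and 1% osmium tetroxide, dehydrated through graded ethanol, freeze-dried from tert-butanol, gold-coated and imaged by SEM. Images are typical of three experiments.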

Assay [20] concerns Candida albicans. Description: Effect on cell membrane integrity in antibiotic resistant Candida albicans clinical isolate 08030809 at MIC measured every 2 mins upto 20 mins by SYTOX green nucleic acid staining-based fluorescence assay. Type of assay: functional, organism-based. A digest of the protocol: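 Exponential-phase C. albicans 08030809 was washed and resuspended at 10^6 CFU/mL in 10 mM PBS pH 7.4. Cells were loaded with 0.1 µM (final) SYTOX Green for 15 min at 37°C with shaking, then test samples were added. Fluorescence (ex 488/em 530 nm) was recorded every 2 min as RFU. Mean ± SE of five independent experiments.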

The MIC is the lowest concentration that inhibits growth of the organism. As for H-VKRWKKWRWKWKKWV-NH2, the MIC against Candida albicans [1] came out at 2.79 µg/mL; in the assay on Candida albicans [2], 2.65 µg/mL; against Candida albicans [3], 2.79 µg/mL; against Candida albicans [5] it was 2.79 µg/mL; in the assay on Candida albicans [6], 0.59 µg/mL; in the assay on Bacillus subtilis, 1.17 µg/mL. Also, the Activity in the assay on Candida albicans [4] is given as 18 CFU; with Candida albicans [7] it was 0 CFU; in the assay with Candida albicans [8] it was 0 CFU; in the assay with Candida albicans [9], 0 CFU; in the assay with Candida albicans [10], 0 CFU; in the assay with Candida albicans [11] it was 0 CFU. For the same substance, the Activity with Candida albicans [12] is recorded as 9 CFU; in the assay on Candida albicans [13], 4 CFU; in the assay with Mus musculus [14] it was less than 3. Further, the “inhibition (INH)” value in the assay with Mus musculus [15] stood at 57%; with Mus musculus [16], 44%; with Candida albicans [17], 22%; with Candida albicans [18] it was 28%. The outcome in the assay on Candida albicans [19] and in the assay on Candida albicans [20] was Active.
